ChEMBL document CHEMBL4513216, “Probing the Open Global Health Chemical Diversity Library for Multistage-Active Starting Points for Next-Generation Antimalarials” (ACS Infect Dis, 2020)

Experiment: Toxicity liver stage against HepG2, at 10uM
Assay type: cell-based
Set-up: test concentration 10 uM, cell line HepG2-A16-CD81EGFP
Conditions: human, HepG2-A16-CD81EGFP cells; read-out: INHIBITION
Outline: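 Uninfected HepG2-A16-CD81EGFP cells, 3 × 10^3 per well, 1536-well, plated on prespotted compound at 10 μM final, parasite-free screening media added to match infected plates; puromycin 10 μM positive, DMSO 0.5% negative; run in parallel with 48 h PbLuc assay at 37 °C, 5% CO2; viability by CellTiter-Glo luminescence, normalized to controls.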

SMILES	cytotoxicity at 10 µM [%]
NCC(c1ccccc1)N1CCc2sccc2C1 (stereo unspecified)	1.88
O=C1NC2(CCN(C(=O)c3ccc(Cl)cn3)CC2)CC1c1ccccc1 (stereo unspecified)	2.75
COc1nc2c(cc1C(=O)NC(C)Cc1cnccn1)CCC2 (stereo unspecified)	-135
CC(C)(N)c1cn([C@@H]2c3ccccc3C3(CCNCC3)[C@H]2O)nn1	-4.67
O=C(Cn1ccc(=O)cc1)NCc1ccc2sccc2c1	0.592
COc1cccc(-n2cc(-c3ccnc(NC(CO)C(C)C)n3)cn2)c1 (stereo unspecified)	2.74
Cc1cccc2c1nc(COCC(=O)O)n2-c1cnc(N)cn1	0.238
COCCCC1CCCCN1S(=O)(=O)c1cccc(C#N)c1 (stereo unspecified)	-133
CC(C)(CN1CCC2(CCCNC2)C1)N1CCOCC1 (stereo unspecified)	-141
NC(=O)c1ccc(N2CCN(Cc3cccc4nsnc34)CC2)nc1	34.1
Cc1c(NC(=O)NC2CCOCC2)cccc1C(=O)N1CCCC1	12
CN(Cc1nc(-c2cccnc2)no1)C(=O)c1c2c(nn1C)CCCC2	7.54
CC(=O)NCCC1CCCCN1S(=O)(=O)c1cccc(F)c1 (stereo unspecified)	-155
CN(CCc1ccccc1)c1cnn(CC2COCCO2)c(=O)c1 (stereo unspecified)	-10.3
COC(=O)CNC(=O)CC1COc2ccc(C(=O)N(C)C)cc2N1C (stereo unspecified)	-8.8
CCCC1(CO)CCCN(C(=O)CNC(N)=O)C1 (stereo unspecified)	0.83
O=C1NCCN(Cc2ccccc2)C1CC(=O)N1CCc2n[nH]cc2C1 (stereo unspecified)	-6.73
CCCn1ncc(-c2nc3c(cnn3CC)[nH]2)c1C	4.05
CN(C)c1ccc(CN2CCC(C(O)Cc3ccccc3)CC2)cn1 (stereo unspecified)	-1.29

SMILES	cytotoxicity at 10 µM [%]
CCc1c(C)nn(CCNC(=O)c2cc(C3CC3)n[nH]2)c1C	-12.1
c1ccc(Cc2nc(CNC3CCOC4(CCOCC4)C3)no2)cc1 (stereo unspecified)	-10.6
O=S1(=O)C[C@@H]2[C@H](C1)N(Cc1nc3ccccc3[nH]1)CCN2CC1CC1	-133
N#Cc1c(C2CC2)cc(-c2ccc(F)c(F)c2)nc1N	-5.73
COc1cccc(-c2n[nH]cc2C(=O)NC(C)c2nc(C(C)C)no2)c1 (stereo unspecified)	-2.75
CCc1c(C)nn(CCNC(=O)C2CCCN(C(=O)N(C)C)C2)c1C (stereo unspecified)	-4.42
CC(C)c1cc(NC(=O)c2ccc([S+]([O-])C(C)C)cc2)[nH]n1 (stereo unspecified)	-7.52
Cc1cc(C2CCCN(C(=O)CCc3cscn3)C2)n[nH]1 (stereo unspecified)	-0.939
Cc1cc(C)n(CCN2CCOC(CNc3cccnn3)C2)n1 (stereo unspecified)	-3.2
c1ccc(-c2nnc(CN3CCCC3Cn3cncn3)o2)cc1 (stereo unspecified)	-7.42
CC(=O)N1CCCC1C(=O)NCCOc1cccc(F)c1 (stereo unspecified)	-7.81
COc1ccc(CCN(C)C2CCCN(Cc3noc(C)n3)C2)cc1 (stereo unspecified)	-4.59
c1ccc2oc(N3CCCC3Cn3cncn3)nc2c1 (stereo unspecified)	-14.4
COc1cc(C)nc(N2CCN(C(=O)c3ccn(C)c(=O)c3)CC2)n1	-12.8
CCNc1cc2c(nn1)CCN(C(=O)Cc1ccc(C)nc1)C2	-3.63
Cn1cnc2c1CCN(Cc1cccc(C(=O)N3CCCCC3)c1)C2	-2.75
O=C(Nc1ccncc1)N(CCO)Cc1ccsc1	-3.98
CC(C)c1noc(CCCC(=O)N2CCN(Cc3cccnc3)CC2)n1	-2.96
c1ccc(-c2nc(CN3CCCCC3Cn3cncn3)co2)cc1 (stereo unspecified)	-14.4

SMILES	cytotoxicity at 10 µM [%]
CC(Cn1cccn1)NC(=O)c1cccs1 (stereo unspecified)	-4.26
Cc1cc(C(=O)N2CCCC(n3cncn3)C2)c(C)n1CC1CC1 (stereo unspecified)	2.37
Cc1nnc(NC(=O)NCc2ccnc(N(C)C)c2)s1	-10.2
Cc1cn2nc(N3CCCC3Cn3nc(C)nc3C)sc2n1 (stereo unspecified)	-14.6
CC(c1cccc(F)c1)N1CCN(Cc2nccn2C)CC1 (stereo unspecified)	-7.81
CCn1cnnc1C1CCN(C(=O)COc2ccccc2OC)CC1	-4.41
c1ccc(-c2nc(CN3CCCC(Cn4cncn4)C3)no2)cc1 (stereo unspecified)	3.71
CN(C)CCN(C)C(=O)Cc1ccc2c(c1)OCCO2	-7.94
O=C(c1ccnnc1)N1CCN(Cc2cccnc2)c2ncccc2C1	0.121
Cc1cccc(CN2C(=O)CCC23CCN(C(=O)NC(C)C)CC3)n1	5
CN(C)C(=O)N1CCc2onc(C(=O)Nc3cccnc3)c2C1	4.85
O=C1[C@H]2CN(Cc3nccs3)C[C@H]2CN1c1cncnc1	-81.9
CCN(CC)CC1CN(Cc2nccs2)Cc2nccn2C1 (stereo unspecified)	1.13
Cc1nc(CN2Cc3nccn3CC(CN3CCOCC3)C2)cs1 (stereo unspecified)	0.951
CN1C(=O)CC(c2ccccc2)C12CCN(CC1CC1)CC2 (stereo unspecified)	-1.95
CO[C@H]1CC[C@H]2[C@H]1OCCN2Cc1ccc(F)cc1	7.34
Cc1cccc(CN2CC[C@@H]3[C@@H]2CCN3C(=O)c2cc(C)on2)n1	-0.762
O=C(NC1CCC2(CCC(=O)N2CC2CC2)CC1)c1cnccn1 (stereo unspecified)	0.729
